The source of these data is ChEMBL document CHEMBL3739382 (Eur J Med Chem, 2015).

By residual activity is commonly meant the signal under treatment as a percentage of the control signal. For orientation: inhibition means the share of the control response that was lost under treatment. By IC50 is commonly meant the concentration that gives 50% inhibition. Usually Ki stands for the dissociation constant of the complex between target and ligand, obtained from inhibition or displacement.

For data set [1], the target named is T1, Tyrosinase (Agaricus bisporus) (UniProt O42713).
T1 sequence (whole entry): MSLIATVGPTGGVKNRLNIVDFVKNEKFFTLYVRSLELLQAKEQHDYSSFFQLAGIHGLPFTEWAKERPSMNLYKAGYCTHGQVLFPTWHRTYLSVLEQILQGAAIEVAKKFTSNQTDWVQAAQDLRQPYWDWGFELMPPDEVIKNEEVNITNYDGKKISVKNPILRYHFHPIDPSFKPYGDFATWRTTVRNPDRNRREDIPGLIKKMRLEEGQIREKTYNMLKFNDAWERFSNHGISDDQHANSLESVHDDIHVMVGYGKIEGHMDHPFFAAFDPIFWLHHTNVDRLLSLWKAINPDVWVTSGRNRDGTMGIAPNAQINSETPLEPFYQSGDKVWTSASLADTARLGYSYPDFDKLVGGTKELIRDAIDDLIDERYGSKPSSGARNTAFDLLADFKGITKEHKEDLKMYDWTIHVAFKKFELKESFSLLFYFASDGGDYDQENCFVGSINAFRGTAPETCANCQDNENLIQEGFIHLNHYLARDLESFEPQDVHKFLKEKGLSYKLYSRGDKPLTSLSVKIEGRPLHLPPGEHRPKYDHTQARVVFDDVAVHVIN
In words: Binding affinity to mushroom tyrosinase assessed as fluorescence quenching.

In data set [2] the target is T2, Tyrosinase (Mus musculus) (UniProt P11344).
T2 sequence (whole entry): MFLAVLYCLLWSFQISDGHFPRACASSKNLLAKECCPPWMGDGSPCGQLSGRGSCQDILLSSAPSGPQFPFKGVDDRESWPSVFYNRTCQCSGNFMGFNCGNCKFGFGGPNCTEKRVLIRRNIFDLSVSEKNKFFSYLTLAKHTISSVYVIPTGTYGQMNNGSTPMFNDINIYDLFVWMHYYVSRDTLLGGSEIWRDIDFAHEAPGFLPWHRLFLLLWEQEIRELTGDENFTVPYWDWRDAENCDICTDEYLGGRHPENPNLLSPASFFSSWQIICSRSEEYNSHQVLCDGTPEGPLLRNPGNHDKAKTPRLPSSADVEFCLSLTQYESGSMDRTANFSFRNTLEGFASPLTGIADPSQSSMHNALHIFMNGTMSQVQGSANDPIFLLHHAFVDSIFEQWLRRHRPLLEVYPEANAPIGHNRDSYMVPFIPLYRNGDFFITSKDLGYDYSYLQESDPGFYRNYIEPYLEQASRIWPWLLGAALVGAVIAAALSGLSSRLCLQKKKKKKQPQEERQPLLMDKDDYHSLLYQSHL
Put plainly: Inhibition of tyrosinase in mouse B16F10 cells assessed as remaining melanin production at 50 uM relative to control. Particulars: B16-F10.

In data set [3] the target is T2, Tyrosinase (Mus musculus). Put plainly: Inhibition of tyrosinase in mouse B16F10 cells assessed as remaining melanin production at 10 uM relative to control. The settings on record: B16-F10.
Data set [4] deals with T2, Tyrosinase (Mus musculus). In words: Inhibition of tyrosinase in mouse B16F10 cell lysates using DOPA as substrate relative to control. The class given is cell-free. On the set-up: concentration or dose not given beside the values. The settings on record: B16-F10, concentration not given here.
Data set [5] can be described thus: Cytotoxicity against mouse B16F10 cells assessed as cell survival at 50 uM after 48 hrs by MTT assay. Particulars: read-out: Survival. The class given is cell-based, B16-F10.
For data set [6], the target named is T2, Tyrosinase (Mus musculus). Put plainly: Inhibition of tyrosinase in mouse B16F10 cells assessed as remaining melanin production at 20 uM relative to control. The settings on record: B16-F10.
Data set [7] deals with T3, Tyrosinase (Agaricus bisporus, UniProt O42713).
T3 sequence (O42713 whole entry): T1 sequence (whole entry)
In words: Inhibition of mushroom tyrosinase using L-tyrosine as substrate.

In data set [8] the target is T1, Tyrosinase (Agaricus bisporus). Put plainly: Non-competitive inhibition of mushroom tyrosinase using L-tyrosine as substrate by Lineweaver-Burk plots analysis. The method, boiled down:
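Absorbance at 475 nm read at 30 °C in PBS with 5% DMSO. Global nonlinear Michaelis–Menten fitting over four inhibition models gave Vmax, Km, Kic and Kiu, with the model chosen by minimal χ2.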

The target in data set [9] is T3, Tyrosinase. Put plainly: Competitive inhibition of mushroom tyrosinase using L-tyrosine as substrate by Lineweaver-Burk plots analysis. The method, boiled down: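 Global nonlinear Michaelis–Menten fitting over four inhibition models gave Vmax, Km, Kic and Kiu, with the model chosen by minimal χ2.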

In the case of `CC(=O)Nc1ccccc1` [ACETANILIDE], the KSV in data set [1] came out at 1 ×10³ /M. For the same compound, the residual activity in [2] turned out to be 102%; in data set [3], 105%; in [6], 103%. In addition, the inhibition in data set [4] was 99%. Further, the viability at 48 h, 50 µM in data set [5] was found to be 116%. Further, the IC50 in data set [7] is above 1000 µM.

For `CCc1cc(C(N)=S)ccn1` [ETHIONAMIDE], in data set [1], the KSV is 9.5 ×10³ /M. The residual activity in data set [2] worked out at 104%; in data set [3] it was 107%; in data set [6], 104%. Also, the inhibition in data set [4] was 88%. Further, the Kic in [8] was 1.9 µM. For the same compound, the viability at 48 h, 50 µM in data set [5] turned out to be 106%. The IC50 in data set [7] is 4 µM.

Regarding `NC(=S)Nc1ccccc1` [PHENYLTHIOUREA], the KSV in data set [1] was determined as 2.4 ×10³ /M. Moreover, the residual activity in data set [2] is 54%; in [3], 63%; in [6], 55%. In data set [4], this compound gave an inhibition of 27%. In addition, in data set [5], the viability at 48 h, 50 µM is 106%.

On to `NC(=S)c1ccccn1`, for which, in [1], the KSV is 9 ×10³ /M. Further, the residual activity in data set [2] is 56%; in [3], 98%; in data set [6], 80%. This compound also registered an inhibition in data set [4] of 78%. The compound further gave a Kic in data set [8] of 2.7 µM. Moreover, in [5], the viability at 48 h, 50 µM came out at 105%. For the same compound, in data set [7], the IC50 was determined as 14.4 µM.

Take `CC(=S)Nc1ccccc1`: the KSV in data set [1] was 8.3 ×10³ /M. Moreover, the residual activity was determined as 57% in data set [2], 91% in data set [3] and 75% in [6]. This compound also registered an inhibition in [4] of 42%. The same compound yielded a Ki in data set [9] of 1.2 µM. Besides, in data set [5], the viability at 48 h, 50 µM worked out at 116%. The same compound registered an IC50 in data set [7] of 4.1 µM.

Take `NNC(=O)c1ccncc1` [ISONIAZID]: in data set [1], the KSV amounted to 1.7 ×10³ /M. Further, the residual activity in [2] came out at 102%; in [3], 104%; in [6], 100%. Further, in [4], the inhibition was 97%. For the same compound, the viability at 48 h, 50 µM in data set [5] was found to be 103%. Further, in [7], the IC50 was above 1000 µM.

On to `NC(=S)c1cccnc1`, for which the KSV in [1] was 8.5 ×10³ /M. In addition, the residual activity was 106% in [2], 109% in [3] and 104% in [6]. In addition, the inhibition in data set [4] came out at 83%. The Kic in data set [8] worked out at 4.3 µM. Moreover, the viability at 48 h, 50 µM in [5] came out at 108%. The compound also registered a half-inhibitory concentration (IC50) in [7] of 7.5 µM.

For `CCCc1cc(C(N)=S)ccn1` [PROTIONAMIDE], the KSV in [1] amounted to 10.2 ×10³ /M. Further, the values for the residual activity in [2], in [3] and in data set [6] were 100%, 105% and 103%, respectively. Also, the inhibition in [4] amounted to 84%. Also, in data set [8], the Kic turned out to be 2.4 µM. Further, in data set [5], the viability at 48 h, 50 µM stood at 121%. This compound came in with an IC50 in data set [7] of 4.5 µM.

Take `NC(=S)c1ccncc1`: the KSV in data set [1] was 7.5 ×10³ /M. For the same compound, the residual activity in data set [2] came out at 104%; in data set [3], 106%; in [6] it was 103%. In data set [4], the inhibition turned out to be 93%. Moreover, the Kic in data set [8] worked out at 22.3 µM. The viability at 48 h, 50 µM in [5] was 110%. Besides, the 50% inhibitory concentration (IC50) in [7] is 43.8 µM.

On to `NC(=S)c1ccccc1`, for which the KSV in data set [1] was determined as 9.2 ×10³ /M. The residual activity came out at 63% in data set [2], 103% in [3] and 93% in data set [6]. Moreover, in data set [4], the inhibition came to 72%. Moreover, the Kic in [8] amounted to 0.7 µM. For the same compound, the viability at 48 h, 50 µM in data set [5] was 117%. In data set [7], half-maximal inhibition (IC50) was put at 2.8 µM.
